Screening data deposited in PubChem BioAssay by The Scripps Research Institute Molecular Screening Center.
OX1R antag-1: human HCRTR1 antagonism. inhibition, % at 5 µM. CHO/OX1R cells, Fluo-8 calcium fluorescence, orexin A. AID 434989. actives 0.43% (n = 330,000);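 active means inhibition above its plate's threshold, mean inhibition of all tested compounds on the plate plus 3 SD, cut at about 37% in these data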;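 further: 0% = orexin A challenge wells and 100% = SB-334867-A antagonist wells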
OX1R antag-2: blocks the human orexin 1 receptor | O43613 | OX1R-expressing cells, FRET antagonist read-out | inhibition, % at 6.6 µM | actives 1.8% (n = 330,000) | AID 485270; in the data active means inhibition mostly above about 38%, no sharp cut-off; inactive means mostly below about 40%;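 further: 0% = agonist challenge alone and 100% = reference antagonist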
CHO parental Ca: signal in parental CHO cells, OX1R antagonist counter-screen; parental CHO-K1, ATP-induced calcium, Fluo-8 fluorescence; actives 0.63% (n = 330,000); inhibition, % at 5.6 µM;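 active means inhibition above that plate's mean sample inhibition plus 3 SD, cut at about 26% in these data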;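 further: 0% = ATP-challenged DMSO wells and 100% = DMSO wells without ATP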
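Assay system: parental CHO cells; Read-out basis: percent inhibition of ATP-evoked calcium rise, normalized to controls; Benchmarks: ATP and no-ATP DMSO wells; Compound dosing: single nominal dose of 5.6 µM per compound; Signal: Fluo-8 calcium dye fluorescence; Also added: ATP as calcium-mobilizing challenge; Repeats: singlicate.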
V1R ag counter: counter-screen for oxytocin receptor agonists: human V1a receptor agonists | P37288 | CHO-V1R cells, Fluo-8 calcium fluorescence, agonist mode; 0% DMSO, 100% 3 nM vasopressin | activation, % at 3 µM | actives 0.25% (n = 320,000) | AID 2797;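 active means activation above the mean activation of all tested compounds plus 3 SD, per screening run, cut at about 20% in these data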;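 further: signal is peak over basal fluorescence ratio across a 100 second FLIPR read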
OXTR ag: activates the human oxytocin receptor; P30559; CHO-OTR cells, Fluo-8 calcium fluorescence; normalized: DMSO 0%, oxytocin 100%; activation, % at 3 µM; actives 0.32% (n = 320,000);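 active means activation above the mean of all tested compounds plus 3 SD, cutoff set per screening run, cut at about 20% in these data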;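 further: peak over basal fluorescence ratio from a 100 s FLIPR kinetic read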
Target sequence (P30559 whole entry, looked up): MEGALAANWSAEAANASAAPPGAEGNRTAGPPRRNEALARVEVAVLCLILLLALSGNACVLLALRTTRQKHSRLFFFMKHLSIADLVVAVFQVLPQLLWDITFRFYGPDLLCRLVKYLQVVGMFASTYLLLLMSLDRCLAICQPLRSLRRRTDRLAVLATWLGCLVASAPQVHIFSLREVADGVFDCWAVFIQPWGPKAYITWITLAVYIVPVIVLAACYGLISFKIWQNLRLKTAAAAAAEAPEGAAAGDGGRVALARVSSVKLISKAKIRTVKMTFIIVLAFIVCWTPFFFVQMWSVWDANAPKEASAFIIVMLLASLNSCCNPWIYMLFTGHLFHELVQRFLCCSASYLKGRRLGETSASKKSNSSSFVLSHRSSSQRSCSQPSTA
OXTR potentiator: human OXTR potentiation; activation, % at 3 µM; actives 0.061% (n = 320,000); CHO-OTR cells, Fluo-8 calcium fluorescence, potentiator mode; 0% = oxytocin EC15, 100% = EC100;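 active means activation above that plate's cutoff, the mean activation of tested compounds plus 3 SD, cut at about 6.6% in these data, passing the limit was not always enough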;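 further: 100% uses oxytocin at 75 nM as the full agonist control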
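Material: CHO-OTR cells, human receptor; compound dosing: single dose, 3.0 µM nominal final compound concentration; schedule: 6 min compound pre-incubation at room temperature, 100 s kinetic read; measured by: kinetic Fluo-8 calcium fluorescence; read-out basis: % activation vs EC15 and EC100 oxytocin; controls: EC15 oxytocin alone as 0%, 75 nM oxytocin as 100%; replicates: singlicate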
OX1R Ca confirm: confirmation of human orexin 1 receptor antagonists | shares compounds with OX1R antag-1 | CHO/OX1R cells, orexin A calcium Fluo-8 fluorescence | inhibition, % at 5 µM | actives 38% (n = 1,100); in the data active means inhibition above about 29%;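 further: 0% = agonist challenge alone and 100% = reference antagonist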
CHO Ca triplic: counter-screen: parental CHO calcium response change, triplicate; shares compounds with OX1R antag-1; parental CHO-K1, ATP-induced calcium, Fluo-8 fluorescence; inhibition, % at 5.6 µM; actives 9.3% (n = 1,100);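 active means inhibition above a per-plate limit, the mean inhibition of that plate's test compounds plus 3 SD, cut at about 25% in these data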;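 further: 0% = ATP challenge with DMSO and 100% = DMSO without ATP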
Starred values were filed as active, the others as inactive; . = no result shown. Rows were chosen to be rich in hits. Some 2.6% of all compounds tested hit in one or more screens of this group.

SMILES	OX1R antag-1	OX1R antag-2	CHO parental Ca	V1R ag counter	OXTR ag	OXTR potentiator	OX1R Ca confirm	CHO Ca triplic
c1ccc(Cn2nnnc2C(c2cccs2)N2CCCCCC2)cc1 (stereo not given)	38.2	8.8	4.0	0.1	-0.6	-6.8	-14.8	-12.9
CC(=O)c1ccc(OCC(O)COc2ccc(C(C)=O)cc2)cc1	-12.5	13.4	-1.4	-0.1	-0.7	-3.9	.	.
CCNC(=O)C12CCC(C)(C(=O)O1)C2(C)C (stereo not given)	21.8	2.9	5.2	0.1	1.4	-2.1	6.8	1.3
CC(=O)c1ccc(OCc2cc(C(=O)N(C)CCOc3ccc(C)cc3)no2)cc1	26.9	11.2	-0.8	8.4	5.3	-11.3	0.1	-2.5
Cc1ccccc1-n1nnnc1SCc1csc(-c2ccccc2)n1	31.4	53.5	6.3	2.0	-0.1	-21.1	19.1	-13.6
COc1ccc(CNC(=O)C(c2ccc(C)o2)N(Cc2cccs2)C(=O)Cc2cccs2)cc1 (stereo not given)	46.3*	63.5	13.1	7.5	5.4	-19.4	9.4	-3.8
CN(CC(=O)Nc1ccc2c(c1)OCO2)S(=O)(=O)c1cccs1	-9.2	4.8	-6.1	1.4	1.2	-5.7	.	.
CCOc1ccc(NC(=O)C2CCCN(C)C2)cc1 (stereo not given)	-5.9	14.5	-14.1	0.5	0.8	-2.2	.	.
Cn1c(CSc2ncccn2)nnc1SCC(=O)N1CCCc2ccccc21	31.9	7.6	-12.7	-0.5	-0.6	-8.9	-2.3	-4.2
Fc1ccc2c(c1)Sc1ccc(Cl)cc1CC2N1CCN(CCC2OCCO2)CC1 (stereo not given)	37.9	6.3	15.6	-0.5	2.8	-13.1	8.2	-2.2
CCCc1ccc(C(=O)NC(=O)c2ccccc2O)cc1	26.9	22.7	10.4	11.5	18.6	-16.5	8.8	73.4*
O=C(Nc1ccccc1)Nc1cccc(C(F)(F)F)c1	33.2	64.3	10.3	11.3	8.8	-11.0	-0.2	20.8
Cc1ccc(S(=O)(=O)N(C)c2ccc(C(=O)NCc3ccccc3F)cc2)cc1	-14.8	13.1	-7.3	2.5	-0.1	-8.6	.	.
O=C(COC(=O)C12CC3CC(CC(O)(C3)C1)C2)Nc1ccc(Cl)c(S(=O)(=O)N2CCOCC2)c1	-16.2	4.3	-13.5	0.5	3.4	-3.8	.	.
CC(C)N(C)S(=O)(=O)c1ccc(NC(=O)CSC(=S)N2CCCC2)cc1	-14.4	13.2	-6.2	0.9	0.2	-4.1	.	.
CC(C)(C)N(Cc1ccccc1)C(=O)COC(=O)c1ccc(S(=O)(=O)N2CCOCC2)cc1	-16.2	7.0	-29.1	6.4	3.7	-6.1	.	.
O=C(O)c1ccccc1NC(=S)NC(=O)c1sc2ccccc2c1Cl	-18.6	8.4	11.9	-0.7	-1.6	-9.5	.	.
N#Cc1c(NC(=O)CSc2nc(N)cc(=O)[nH]2)sc2c1CCCC2	25.5	38.8	7.7	0.4	-0.2	-21.5	7.4	8.4
O=C(CSCc1cccc(CSCC(=O)Nc2ccc3ccccc3c2)n1)Nc1ccc2ccccc2c1	38.0	32.8	11.8	4.8	3.7	-8.0	30.5*	12.2
Cc1nn(Cc2ccccc2)c(C)c1NC(=O)CCCn1nc([N+](=O)[O-])cc1C	-31.1	9.4	-9.9	-0.7	0.3	-10.0	.	.
Cc1noc(/C=C/c2ccc(-c3ccccc3Cl)o2)c1[N+](=O)[O-]	29.2	8.2	20.8	4.8	5.5	-11.5	74.3*	43.4*
COc1ccc(NC(=O)CCc2nc(-c3ccc(C)cc3)no2)cc1Cl	34.3	56.5	15.9	6.0	4.9	-22.6	5.4	5.8
COc1ccc(NC(=O)CSc2nnc(Cc3ccc(C)cc3)c(=O)n2N)cc1OC	-24.9	15.8	-7.4	-1.6	-1.2	-3.5	.	.
COc1ccc(-c2nn3c(-c4ccc(F)cc4)nnc3s2)cc1	-13.7	7.7	-6.3	0.0	-1.2	-5.1	.	.
COc1cc(NC(=S)NCc2ccco2)cc(OC)c1OC	76.7*	12.7	-8.7	0.1	-1.1	1.1	-4.8	-8.1
SMILES	OX1R antag-1	OX1R antag-2	CHO parental Ca	V1R ag counter	OXTR ag	OXTR potentiator	OX1R Ca confirm	CHO Ca triplic
CN(Cc1ccccc1)C(=O)c1ccc(NC(=O)Cc2cccc(NC(=O)C3CCCN(C(=O)C4CCCCC4)C3)c2)cc1 (stereo not given)	9.8	15.8	-23.1	2.4	0.2	-7.1	.	.
CCOC(=O)c1c(-c2ccc(-c3ccccc3)cc2)csc1NC(=O)CNCCN(C)C	31.3	8.0	16.3	11.5	16.1	-17.6	35.8*	11.7
O=C(c1cccc(S(=O)(=O)N2CCc3ccccc32)c1)N1CCN(CCO)CC1	-26.2	1.4	-6.0	0.8	-0.2	1.9	.	.
CC(=O)Nc1ccc(S(=O)(=O)N2CCN(C(=O)c3ncoc3-c3ccc(F)cc3)CC2)cc1	-5.1	7.2	4.4	3.1	1.2	-12.7	.	.
CCOC(=O)C1=CC[C@@H](c2cccc(C)c2)N(S(=O)(=O)c2ccc(C)cc2)[C@H]1C(=O)OCC	35.7	21.7	-5.8	0.1	-1.6	-4.9	-10.3	1.7
Cc1cnccc1CNC(=O)C1CCC(=O)N(Cc2ccc(Cl)cc2)C1 (stereo not given)	-13.3	-1.9	-10.2	0.4	0.2	3.4	.	.
CC(C)(C)C(=O)N1CCN(CCN2C(=O)c3cccc4cccc(c34)C2=O)CC1	-10.2	12.7	-6.7	0.9	0.0	-15.3	.	.
Cc1cnc(C(=O)OCC(=O)N(Cc2ccccc2)C(C)(C)C)cn1	-21.9	12.4	-9.7	0.3	0.6	-6.6	.	.
Cc1ccc(N=Cc2sc(O)c3ccccc23)cc1	35.0	30.7	7.9	36.6*	28.7*	-14.4	24.0	19.3
Cc1cc(C)nc(/N=C(\N)Nc2ccc(SC(F)F)cc2)n1	34.6	13.0	17.6	28.4*	31.8*	-10.4	63.8*	20.6
CCCc1nnc(NC(=O)Cn2c(=O)oc3cc(Br)ccc32)s1	40.0	-1.7	5.5	32.3*	33.6*	-12.9	27.7	10.7
N#Cc1cc([N+](=O)[O-])ccc1NC(=O)COC(=O)C12CC3CC(CC(C3)C1)C2	-26.2	32.8	-9.9	-0.4	-1.3	-8.5	.	.
COc1ccc(CNC(=O)Cc2nn(C)c(=O)c3ccccc23)cc1	30.2	35.4	15.0	11.2	14.8	-19.0	16.8	32.6*
CSc1ccc(CN(C)C(=O)c2cccc(S(=O)(=O)NCc3ccccc3)c2)cc1	39.8*	50.2	14.1	10.6	9.4	-11.3	27.5	5.1
COc1ccc(CNC(=O)COC(=O)[C@H](Cc2c[nH]c3ccccc23)NC(=O)c2cccs2)cc1	48.8*	13.3	12.0	7.4	8.2	-14.6	59.6*	10.4
